ChEMBL document CHEMBL1152809, “Structure-activity relationships of orotidine-5'-monophosphate decarboxylase inhibitors as anticancer agents” (J Med Chem, 2009)
Calls of active or inactive are those of the source. The rule behind the calls is not given here.

How the values were obtained:
[1] = molecular target: T1, Uridine 5'-monophosphate synthase (Homo sapiens) (UniProt P11172); assay: (§1) Irreversible inhibition of human ODCase
T1 sequence (whole entry): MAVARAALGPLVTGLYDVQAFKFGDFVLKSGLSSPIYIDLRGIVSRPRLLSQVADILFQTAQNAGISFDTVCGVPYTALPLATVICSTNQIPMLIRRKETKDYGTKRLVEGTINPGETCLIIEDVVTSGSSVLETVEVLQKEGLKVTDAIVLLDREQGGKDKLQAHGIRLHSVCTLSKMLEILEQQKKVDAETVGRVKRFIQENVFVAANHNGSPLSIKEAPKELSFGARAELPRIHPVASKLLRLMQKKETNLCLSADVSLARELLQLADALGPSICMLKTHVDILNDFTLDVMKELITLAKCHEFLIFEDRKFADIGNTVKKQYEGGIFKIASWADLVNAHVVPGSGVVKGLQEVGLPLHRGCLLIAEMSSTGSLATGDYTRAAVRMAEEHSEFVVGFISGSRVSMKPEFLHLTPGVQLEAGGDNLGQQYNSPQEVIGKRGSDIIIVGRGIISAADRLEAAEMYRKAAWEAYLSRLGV

[2] = molecular target: T2, Uridine 5'-monophosphate synthase (Homo sapiens, UniProt P11172); assay: as §1
T2 sequence (P11172 whole entry): T1 sequence (whole entry)

[3] = molecular target: Orotidine 5'-phosphate decarboxylase (Methanobacterium thermoautotrophicum, UniProt O26232); assay: Reversible inhibition of Methanobacterium thermoautotrophicum ODCase; parameters: species or system Methanothermobacter thermautotrophicus
Chain of Orotidine 5'-phosphate decarboxylase (O26232 whole entry): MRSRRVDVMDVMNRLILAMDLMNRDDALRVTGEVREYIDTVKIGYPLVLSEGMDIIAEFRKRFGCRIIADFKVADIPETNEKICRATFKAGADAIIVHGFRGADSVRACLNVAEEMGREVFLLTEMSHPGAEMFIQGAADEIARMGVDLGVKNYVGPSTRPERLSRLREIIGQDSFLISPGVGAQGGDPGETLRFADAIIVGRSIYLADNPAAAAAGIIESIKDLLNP
Procedure, shortened: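 Inhibitor levels span 0-1.0 µM up to 0-4.0 mM depending on compound. Rates from heat flow fitted to a competitive model for Ki; experiments in triplicate.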

[4] = molecular target: T2, Uridine 5'-monophosphate synthase; assay: Reversible inhibition of human ODCase
Procedure, shortened: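 Human ODCase at 60 nM in 50 mM Tris, 1 mM DTT, assayed by ITC at 37 °C. Enzyme mixed with inhibitor (stocks in 50 mM Tris pH 7.5) and the reaction started with OMP, 15 or 20 µM final. Inhibitor ranges from 0-1.0 µM up to 0-500 µM. Ki from direct fit of decarboxylation rates; triplicates.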

ML1 = assay: Induction of apoptosis in human OCI-AML1 cells by […]/propidium iodide staining assay; assay type: functional, cell-based
Procedure, shortened: (§2)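 Cells seeded in duplicate at 10^5 cells/mL; inhibitors added straight after seeding at 4 µM final, water in control wells. Cells harvested every 24 h, washed in PBS, stained with Annexin V/propidium iodide (1:200) and analysed by FACS; apoptotic cells scored as Annexin V+/PI-, necrotic as Annexin V+/PI+.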

[5] = Cytotoxicity against human CCD-967 cells up to 50 uM after 3 days by WST1 assay; assay type: cell-based; settings: ccd-967, 72 h
Procedure, shortened: (§3)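 Cells grown in Iscove's MDM with 5% FCS, 50 µM 2-mercaptoethanol and antibiotics, kept subconfluent if adherent. Seeded in triplicate at 10^4 cells/100 µL with compounds (in water) added at once, 0 to 100 µM final. WST.1 formazan read at 440 nm on day 3; IC50 from OD versus concentration.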

Hs-578T [6] = assay: Antitumor activity against human Hs 578T cells up to 50 uM after 3 days by WST1 assay; assay type: functional, cell-based
Procedure, shortened: (§4)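 Cell lines grown in Iscove's MDM with 5% FCS, 50 µM 2-mercaptoethanol, penicillin and streptomycin; suspension lines kept at 0.5-1.5 × 10^6 cells/mL, adherent lines subconfluent. Cells seeded in triplicate at 10^4 cells/100 µL. Compounds were dissolved in water and added immediately at 0 to 100 µM final. WST.1 read at 440 nm on day 3; IC50 taken from OD versus concentration plots.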

T47D [7] = assay: Antitumor activity against human T47D cells up to 50 uM after 3 days by WST1 assay; assay type: functional, cell-based; procedure, shortened: as §4
PC-3 = assay: Antitumor activity against human PC3 cells up to 50 uM after 3 days by WST1 assay; assay type: functional, cell-based; procedure, shortened: as §4
SNB-19 [8] = assay: Antitumor activity against human SNB19 cells up to 50 uM after 3 days by WST1 assay; assay type: functional, cell-based; procedure, shortened: as §4
OCI-Ly7 = assay: Induction of apoptosis in human OCI-LY7 cells 4 uM by […]/propidium iodide staining assay; assay type: functional, cell-based; procedure, shortened: as §2
Homo sapiens = species on record: Homo sapiens; assay: Induction of apoptosis in human OCI-My 2 cells 4 uM by […]/propidium iodide staining assay; assay type: functional, cell-based; procedure, shortened: as §2
[9] = Antitumor activity against human MDA468 cells after 3 days by WST1 assay; assay type: functional, cell-based; settings: MDA-MB-468, 72 h; procedure, shortened: as §4
[10] = Antitumor activity against human OCI-AML1 cells after 3 days by WST1 assay; assay type: functional, cell-based; settings: ML1, 72 h; procedure, shortened: as §4
OCI-AML2 = assay: Antitumor activity against human OCI-AML2 cells after 3 days by WST1 assay; assay type: functional, cell-based; settings: OCI-AML2, 72 h; procedure, shortened: as §4
[11] = Antitumor activity against human OCI-LY7 cells after 3 days by WST1 assay; assay type: functional, cell-based; settings: OCI-Ly7, 72 h; procedure, shortened: as §4
[12] = Antitumor activity against human OCI-My 2 cells after 3 days by WST1 assay; assay type: functional, cell-based; settings: 72 h; procedure, shortened: as §4
[13] = Antitumor activity against human SKW3 cells after 3 days by WST1 assay; assay type: functional, cell-based; settings: SKW3, 72 h; procedure, shortened: as §4
MCF7 [14] = assay: Antitumor activity against human MCF7 cells after 3 days by WST1 assay; assay type: functional, cell-based; settings: MCF7, 72 h; procedure, shortened: as §4
[15] = Antitumor activity against human LOX cells after 3 days by WST1 assay; assay type: functional, cell-based; settings: 72 h; procedure, shortened: as §4
SKW3 = assay: Induction of apoptosis in human SKW3 cells at 4 uM by annexin V/propidium iodide staining assay
OVCAR-4 = assay: Antitumor activity against human OVCAR4 cells after 3 days by WST1 assay; assay type: functional, cell-based; settings: OVCAR-4, 72 h; procedure, shortened: as §4
COLO 205 = assay: Antitumor activity against human COLO205 cells after 3 days by WST1 assay; assay type: functional, cell-based; settings: COLO 205, 72 h; procedure, shortened: as §4
PBMC = assay: Cytotoxicity against human PBMC cells by WST1 assay; assay type: cell-based
Procedure, shortened: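 Donor PBMCs isolated on Ficoll-Hypaque from blood diluted 1:1 in PBS, washed twice in PBS and stimulated with 3 µg/mL concanavalin A. Seeded in triplicate at 10^5 cells/100 µL; compounds in water added immediately, 0-100 µM final. WST.1 absorbance at 440 nm on day 3; IC50 from OD versus concentration plots.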

[16] = Cytotoxicity against human CCD-967 cells up to 4 uM after 3 days by WST1 assay; assay type: cell-based; settings: ccd-967, 72 h; procedure, shortened: as §3
Hs-578T [17] = assay: Antitumor activity against human Hs 578T cells up to 4 uM after 3 days by WST1 assay; assay type: functional, cell-based; procedure, shortened: as §4
T47D [18] = assay: Antitumor activity against human T47D cells up to 4 uM after 3 days by WST1 assay; assay type: functional, cell-based; procedure, shortened: as §4
SNB-19 [19] = assay: Antitumor activity against human SNB19 cells up to 4 uM after 3 days by WST1 assay; assay type: functional, cell-based; procedure, shortened: as §4
[20] = (§5) Irreversible inhibition of Methanobacterium thermoautotrophicum ODCase; parameters: species or system Methanothermobacter thermautotrophicus
[21] = test system: Methanothermobacter thermautotrophicus; assay: as §5
MCF7 [22] = assay: Antitumor activity against human MCF7 cells up to 50 uM after 3 days by WST1 assay; assay type: functional, cell-based; procedure, shortened: as §4
MDA-MB-468 = assay: Antitumor activity against human MDA468 cells up to 50 uM after 3 days by WST1 assay; assay type: functional, cell-based; procedure, shortened: as §4

Ki [3] | IC50 (OCI-AML2) | IC50 (MCF7 [14]) | IC50 (OVCAR-4) | IC50 (COLO 205) | SMILES | Activity [5] | Activity (Hs-578T [6]) | Activity (T47D [7]) | Activity (PC-3) | Activity (SNB-19 [8]) | IC50 [9] | IC50 [10] | IC50 [11] | IC50 [12] | IC50 [13] | IC50 [15] | other results
0.36 µM | – | – | – | – | [N-]=[N+]=Nc1c(F)c(=O)[nH]c(=O)n1[C@@H]1O[C@H](COP(=O)(O)O)[C@@H](O)[C@H]1O | – | – | – | – | – | – | – | – | – | – | – | Kinact [1]: 41 h⁻¹; Ki [2]: 18.2 µM
11.4 µM | – | – | – | – | Nc1c(F)c(=O)[nH]c(=O)n1[C@@H]1O[C@H](COP(=O)(O)O)[C@@H](O)[C@H]1O | – | – | – | – | – | – | – | – | – | – | – | Ki [4]: 16.6 µM
– | 0.7 µM | 23.7 µM | – | – | O=Cc1c(F)c(=O)[nH]c(=O)n1[C@@H]1O[C@H](CO)[C@@H](O)[C@H]1O | Not Active | inactive | inactive | inactive | inactive | 1.9 µM | 0.3 µM | 0.6 µM | 0.4 µM | 0.3 µM | 0.4 µM | Activity (ML1): Active; Activity (OCI-Ly7): Active; Activity (Homo sapiens): Active; Activity (SKW3): Active
– | 0.7 µM | 1 µM | 1.5 µM | 3.8 µM | [N-]=[N+]=Nc1c(F)c(=O)[nH]c(=O)n1[C@@H]1O[C@H](CO)[C@@H](O)[C@H]1O | – | – | – | – | – | 1.8 µM | 0.6 µM | 0.7 µM | 0.6 µM | 0.4 µM | 2.3 µM | Activity (ML1): Active; IC50 (PBMC): > 10 µM; Activity [16]: Not Active; Activity (Hs-578T [17]): inactive; Activity (T47D [18]): inactive; Activity (SNB-19 [19]): inactive; Activity (OCI-Ly7): Active; Activity (Homo sapiens): Active; Activity (SKW3): Active
645 µM | – | – | – | – | O=c1[nH]c(=O)n([C@@H]2O[C@H](COP(=O)(O)O)[C@@H](O)[C@H]2O)cc1F | – | – | – | – | – | – | – | – | – | – | – | Ki [4]: 98 µM
0.2 µM | – | – | – | – | [N-]=[N+]=Nc1cc(=O)[nH]c(=O)n1[C@@H]1O[C@H](COP(=O)(O)O)[C@@H](O)[C@H]1O | – | – | – | – | – | – | – | – | – | – | – | Ki [20]: 0.6 µM; Kinact [21]: 61.2 h⁻¹
– | 0.9 µM | 1.4 µM | 2 µM | 3.3 µM | Nc1c(F)c(=O)[nH]c(=O)n1[C@@H]1O[C@H](CO)[C@@H](O)[C@H]1O | – | – | – | – | – | 2.6 µM | 0.7 µM | 1.3 µM | 0.9 µM | 0.6 µM | 3.4 µM | Activity (ML1): Active; IC50 (PBMC): > 10 µM; Activity [16]: Not Active; Activity (Hs-578T [17]): inactive; Activity (T47D [18]): inactive; Activity (SNB-19 [19]): inactive; Activity (OCI-Ly7): Active; Activity (Homo sapiens): Active; Activity (SKW3): Active
– | – | – | – | – | O=c1[nH]c(=O)n([C@@H]2O[C@H](COP(=O)(O)O)[C@@H](O)[C@H]2O)c(I)c1F | – | – | – | – | – | – | – | – | – | – | – | Kinact [1]: 158 h⁻¹; Ki [2]: 1.1 µM
– | 16 µM | > 50 µM | > 50 µM | > 50 µM | O=c1cnn([C@@H]2O[C@H](COP(=O)(O)O)[C@@H](O)[C@H]2O)c(=O)[nH]1 [6-AZA-URIDINE MONOPHOSPHATE] | Not Active | inactive | inactive | inactive | inactive | > 50 µM | 6.1 µM | > 50 µM | 18.7 µM | 2.8 µM | 6.7 µM | Activity (MCF7 [22]): inactive; Activity (MDA-MB-468): inactive
– | > 50 µM | > 50 µM | > 50 µM | > 50 µM | O=c1[nH]c(=O)n([C@@H]2O[C@H](CO)[C@@H](O)[C@H]2O)c(I)c1F | Not Active | inactive | inactive | inactive | inactive | > 50 µM | > 50 µM | > 50 µM | > 50 µM | > 50 µM | > 50 µM | Activity (MCF7 [22]): inactive; Activity (MDA-MB-468): inactive
29 µM | – | – | – | – | CCc1c(F)c(=O)[nH]c(=O)n1[C@@H]1O[C@H](COP(=O)(O)O)[C@@H](O)[C@H]1O | – | – | – | – | – | – | – | – | – | – | – | Ki [4]: 0.35 µM
– | > 50 µM | > 50 µM | > 50 µM | > 50 µM | Cc1cc(=O)[nH]c(=O)n1[C@@H]1O[C@H](CO)[C@@H](O)[C@H]1O | Not Active | inactive | inactive | inactive | inactive | > 50 µM | > 50 µM | > 50 µM | > 50 µM | > 50 µM | > 50 µM | Activity (MCF7 [22]): inactive; Activity (MDA-MB-468): inactive
